Laboratory results published in PMC5074691 (Cell reports, 2016).
No end group written: not given here.

T1: MORC3 CW domain (residues 407-455), crystallised (human, UniProt Q14149 407-455)
T1 chain (looked up): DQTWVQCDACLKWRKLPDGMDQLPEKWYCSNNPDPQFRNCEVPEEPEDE


How the values were obtained:
[1] = target: MORC3 CW domain (wild type, GST tag cleaved) (human); test: other fluorescence titration
MORC3-CW E453A (human) = test: ITC
chromatin in HeLa cells = test: Chromatin association assay; format: cell-based; settings: 48 h post transfection, fractionation and immunoblot
How it was run: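 HeLa cells (DMEM, 10% FBS, pen/strep) are transfected with full-length human N-terminal 3xFLAG-MORC3, WT or CW mutants, and trypsinized at 48 h. The washed chromatin pellet is nuclease-solubilized. Fractions (1–5 µg) are immunoblotted for FLAG, β-tubulin and H3.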

[2] = test system: nuclear bodies (NBs) in HeLa cells; test: Confocal immunofluorescence of FLAG-tagged MORC3; format: cell-based; settings: 48 h post transfection, anti-FLAG
How it was run: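 HeLa in DMEM/10% FBS/penicillin-streptomycin grown on chamber slides, transiently transfected (TurboFect) with WT or CW-mutant 3xFLAG-MORC3 (C416S, C416A, W419A). At 48 h: cold methanol fixation (−20°C, 10 min), 1% BSA block 30 min, anti-FLAG 1:200 for 1 h at 25°C, then Alexa Fluor 647 secondary 1:1000 for 1 h. DAPI mount; confocal imaging with 100X objective.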

[3] = target: T1, MORC3 CW domain (residues 407-455), …; test: crystal structure

Molecule	Kd [1] [nM]	association with chromatin (chromatin in HeLa cells)	nuclear localization [2]	also measured
MORC3 His-ATPase domain (aa 1-392) (domain or fragment) MAAQPPRGIRLSALCPKFLHTNSTSHTWPFSAVAELIDNAYDPDVNAKQIWIDKTVINDHICLTFTDNGNGMTSDKLHKMLSFGFSDKVTMNGHVPVGLYGNGFKSGSMRLGKDAIVFTKNGESMSVGLLSQTYLEVIKAEHVVVPIVAFNKHRQMINLAESKASLAAILEHSLFSTEQKLLAELDAIIGKKGTRIIIWNLRSYKNATEFDFEKDKYDIRIPEDLDEITGKKGYKKQERMDQIAPESDYSLRAYCSILYLKPRMQIILRGQKVKTQLVSKSLAYIERDVYRPKFLSKTVRITFGFNCRNKDHYGIMMYHRNRLIKAYEKVGCQLRANNMGVGVVGIIECNFLKPTHNKQDFDYTNEYRLTITALGEKLNDYWNEMKVKKNTE	–	–	–	Kd (MORC3-CW E453A (human)): 9000 nM; stoichiometry N (MORC3-CW E453A (human)): 1
WT FLAG-MORC3: FLAG-tagged full length wild-type MORC3 (protein, UniProt Q14149 1-939, looked up, full-length FLAG tag) MAAQPPRGIRLSALCPKFLHTNSTSHTWPFSAVAELIDNAYDPDVNAKQIWIDKTVINDHICLTFTDNGNGMTSDKLHKMLSFGFSDKVTMNGHVPVGLYGNGFKSGSMRLGKDAIVFTKNGESMSVGLLSQTYLEVIKAEHVVVPIVAFNKHRQMINLAESKASLAAILEHSLFSTEQKLLAELDAIIGKKGTRIIIWNLRSYKNATEFDFEKDKYDIRIPEDLDEITGKKGYKKQERMDQIAPESDYSLRAYCSILYLKPRMQIILRGQKVKTQLVSKSLAYIERDVYRPKFLSKTVRITFGFNCRNKDHYGIMMYHRNRLIKAYEKVGCQLRANNMGVGVVGIIECNFLKPTHNKQDFDYTNEYRLTITALGEKLNDYWNEMKVKKNTEYPLNLPVEDIQKRPDQTWVQCDACLKWRKLPDGMDQLPEKWYCSNNPDPQFRNCEVPEEPEDEDLVHPTYEKTYKKTNKEKFRIRQPEMIPRINAELLFRPTALSTPSFSSPKESVPRRHLSEGTNSYATRLLNNHQVPPQSEPESNSLKRRLSTRSSILNAKNRRLSSQFENSVYKGDDDDEDVIILEENSTPKPAVDHDIDMKSEQSHVEQGGVQVEFVGDSEPCGQTGSTSTSSSRCDQGNTAATQTEVPSLVVKKEETVEDEIDVRNDAVILPSCVEAEAKIHETQETTDKSADDAGCQLQELRNQLLLVTEEKENYKRQCHMFTDQIKVLQQRILEMNDKYVKKETCHQSTETDAVFLLESINGKSESPDHMVSQYQQALEEIERLKKQCSALQHVKAECSQCSNNESKSEMDEMAVQLDDVFRQLDKCSIERDQYKSEVELLEMEKSQIRSQCEELKTEVEQLKSTNQQTATDVSTSSNIEESVNHMDGESLKLRSLRVNVGQLLAMIVPDLDLQQVNYDVDVVDEILGQVVEQMSEISST	–	purifies in the chromatin and soluble fractions	localized to NBs	–
C416S: FLAG-tagged MORC3 mutant in CW domain that disrupts the CW structure (protein, UniProt Q14149 1-939, looked up, variant C416S, full-length FLAG tag) MAAQPPRGIRLSALCPKFLHTNSTSHTWPFSAVAELIDNAYDPDVNAKQIWIDKTVINDHICLTFTDNGNGMTSDKLHKMLSFGFSDKVTMNGHVPVGLYGNGFKSGSMRLGKDAIVFTKNGESMSVGLLSQTYLEVIKAEHVVVPIVAFNKHRQMINLAESKASLAAILEHSLFSTEQKLLAELDAIIGKKGTRIIIWNLRSYKNATEFDFEKDKYDIRIPEDLDEITGKKGYKKQERMDQIAPESDYSLRAYCSILYLKPRMQIILRGQKVKTQLVSKSLAYIERDVYRPKFLSKTVRITFGFNCRNKDHYGIMMYHRNRLIKAYEKVGCQLRANNMGVGVVGIIECNFLKPTHNKQDFDYTNEYRLTITALGEKLNDYWNEMKVKKNTEYPLNLPVEDIQKRPDQTWVQCDASLKWRKLPDGMDQLPEKWYCSNNPDPQFRNCEVPEEPEDEDLVHPTYEKTYKKTNKEKFRIRQPEMIPRINAELLFRPTALSTPSFSSPKESVPRRHLSEGTNSYATRLLNNHQVPPQSEPESNSLKRRLSTRSSILNAKNRRLSSQFENSVYKGDDDDEDVIILEENSTPKPAVDHDIDMKSEQSHVEQGGVQVEFVGDSEPCGQTGSTSTSSSRCDQGNTAATQTEVPSLVVKKEETVEDEIDVRNDAVILPSCVEAEAKIHETQETTDKSADDAGCQLQELRNQLLLVTEEKENYKRQCHMFTDQIKVLQQRILEMNDKYVKKETCHQSTETDAVFLLESINGKSESPDHMVSQYQQALEEIERLKKQCSALQHVKAECSQCSNNESKSEMDEMAVQLDDVFRQLDKCSIERDQYKSEVELLEMEKSQIRSQCEELKTEVEQLKSTNQQTATDVSTSSNIEESVNHMDGESLKLRSLRVNVGQLLAMIVPDLDLQQVNYDVDVVDEILGQVVEQMSEISST	–	did not associate with chromatin and were found only in the soluble fractions	–	–
W419A: FLAG-tagged MORC3 mutant that abrogates binding to the histone H3 tail (protein, UniProt Q14149 1-939, looked up, variant W419A, full-length FLAG tag) MAAQPPRGIRLSALCPKFLHTNSTSHTWPFSAVAELIDNAYDPDVNAKQIWIDKTVINDHICLTFTDNGNGMTSDKLHKMLSFGFSDKVTMNGHVPVGLYGNGFKSGSMRLGKDAIVFTKNGESMSVGLLSQTYLEVIKAEHVVVPIVAFNKHRQMINLAESKASLAAILEHSLFSTEQKLLAELDAIIGKKGTRIIIWNLRSYKNATEFDFEKDKYDIRIPEDLDEITGKKGYKKQERMDQIAPESDYSLRAYCSILYLKPRMQIILRGQKVKTQLVSKSLAYIERDVYRPKFLSKTVRITFGFNCRNKDHYGIMMYHRNRLIKAYEKVGCQLRANNMGVGVVGIIECNFLKPTHNKQDFDYTNEYRLTITALGEKLNDYWNEMKVKKNTEYPLNLPVEDIQKRPDQTWVQCDACLKARKLPDGMDQLPEKWYCSNNPDPQFRNCEVPEEPEDEDLVHPTYEKTYKKTNKEKFRIRQPEMIPRINAELLFRPTALSTPSFSSPKESVPRRHLSEGTNSYATRLLNNHQVPPQSEPESNSLKRRLSTRSSILNAKNRRLSSQFENSVYKGDDDDEDVIILEENSTPKPAVDHDIDMKSEQSHVEQGGVQVEFVGDSEPCGQTGSTSTSSSRCDQGNTAATQTEVPSLVVKKEETVEDEIDVRNDAVILPSCVEAEAKIHETQETTDKSADDAGCQLQELRNQLLLVTEEKENYKRQCHMFTDQIKVLQQRILEMNDKYVKKETCHQSTETDAVFLLESINGKSESPDHMVSQYQQALEEIERLKKQCSALQHVKAECSQCSNNESKSEMDEMAVQLDDVFRQLDKCSIERDQYKSEVELLEMEKSQIRSQCEELKTEVEQLKSTNQQTATDVSTSSNIEESVNHMDGESLKLRSLRVNVGQLLAMIVPDLDLQQVNYDVDVVDEILGQVVEQMSEISST	–	did not associate with chromatin and were found only in the soluble fractions	diffused throughout the nucleus	–
C416A: FLAG-tagged MORC3 mutant in CW domain that disrupts the CW structure (protein, UniProt Q14149 1-939, looked up, variant C416A, full-length FLAG tag) MAAQPPRGIRLSALCPKFLHTNSTSHTWPFSAVAELIDNAYDPDVNAKQIWIDKTVINDHICLTFTDNGNGMTSDKLHKMLSFGFSDKVTMNGHVPVGLYGNGFKSGSMRLGKDAIVFTKNGESMSVGLLSQTYLEVIKAEHVVVPIVAFNKHRQMINLAESKASLAAILEHSLFSTEQKLLAELDAIIGKKGTRIIIWNLRSYKNATEFDFEKDKYDIRIPEDLDEITGKKGYKKQERMDQIAPESDYSLRAYCSILYLKPRMQIILRGQKVKTQLVSKSLAYIERDVYRPKFLSKTVRITFGFNCRNKDHYGIMMYHRNRLIKAYEKVGCQLRANNMGVGVVGIIECNFLKPTHNKQDFDYTNEYRLTITALGEKLNDYWNEMKVKKNTEYPLNLPVEDIQKRPDQTWVQCDAALKWRKLPDGMDQLPEKWYCSNNPDPQFRNCEVPEEPEDEDLVHPTYEKTYKKTNKEKFRIRQPEMIPRINAELLFRPTALSTPSFSSPKESVPRRHLSEGTNSYATRLLNNHQVPPQSEPESNSLKRRLSTRSSILNAKNRRLSSQFENSVYKGDDDDEDVIILEENSTPKPAVDHDIDMKSEQSHVEQGGVQVEFVGDSEPCGQTGSTSTSSSRCDQGNTAATQTEVPSLVVKKEETVEDEIDVRNDAVILPSCVEAEAKIHETQETTDKSADDAGCQLQELRNQLLLVTEEKENYKRQCHMFTDQIKVLQQRILEMNDKYVKKETCHQSTETDAVFLLESINGKSESPDHMVSQYQQALEEIERLKKQCSALQHVKAECSQCSNNESKSEMDEMAVQLDDVFRQLDKCSIERDQYKSEVELLEMEKSQIRSQCEELKTEVEQLKSTNQQTATDVSTSSNIEESVNHMDGESLKLRSLRVNVGQLLAMIVPDLDLQQVNYDVDVVDEILGQVVEQMSEISST	–	did not associate with chromatin and were found only in the soluble fractions	diffused throughout the nucleus	–
ARTK(Me3)QTARKSTG (peptide, UniProt P68431 2-13, looked up) [histone H3K4me3 peptide (residues 1-12 of H3)]	–	–	–	binding result [3]: binds

More lines, main results first:

Kd [1] [nM]	Molecule	association with chromatin (chromatin in HeLa cells)	nuclear localization [2]	also measured
740	histone H3K4me1 peptide	–	–	–
640	histone H3K4me3 peptide (residues 1-12 of H3) (from UniProt P68431 2-13)	–	–	–
670	histone H3K4me2 peptide	–	–	–
